Results published in ChEMBL document CHEMBL1143693, “Cancer chemopreventive effects of cycloartane-type and related triterpenoids in in vitro and in vivo models” (J Nat Prod, 2007).
Calls of active or inactive are those of the source. No cut-off for these calls is given here.

Tests used:
Mus musculus [1] = species: Mus musculus; assay: Inhibition of TPA-induced skin tumor promotion in ICR mouse assessed as incidence of skin papilloma at 85 nmol after 20 weeks; type: functional; conditions: values are per cent of control
Method in brief: (§1)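 Specific pathogen-free ICR mice, 15 per group, were initiated with DMBA and promoted with TPA, with or without 85 nmol compound. Papilloma incidence and mean papillomas per mouse were recorded up to 20 weeks of promotion. Groups were compared by Student's t-test.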

Raji = assay: Cell viability of Raji cells at 320 nM; type: functional, Homo sapiens
Human gammaherpesvirus 4 [2] = assay: Inhibition of TPA-induced Epstein-Barr virus early antigen activation assessed as EBV-EA induction in Raji cells at 3.2 nM after 48 hrs relative to TPA; values are per cent of control; conditions: human gammaherpesvirus 4, Raji
Human gammaherpesvirus 4 [3] = assay: Inhibition of TPA-induced Epstein-Barr virus early antigen activation in Raji cells after 48 hrs; type: functional, organism-based; conditions: human gammaherpesvirus 4, Raji
Human gammaherpesvirus 4 [4] = assay: Inhibition of TPA-induced Epstein-Barr virus early antigen activation assessed as EBV-EA induction in Raji cells at 320 nM after 48 hrs relative to TPA; values are per cent of control; conditions: human gammaherpesvirus 4, Raji
Human gammaherpesvirus 4 [5] = assay: Inhibition of TPA-induced Epstein-Barr virus early antigen activation assessed as EBV-EA induction in Raji cells at 0.32 nM after 48 hrs relative to TPA; values are per cent of control; conditions: human gammaherpesvirus 4, Raji
[6] = Scavenging activity against NO generation in human Chang liver cells assessed as inhibition of NOR1-activation at 350 nM relative to NOR1; type: functional
Mus musculus [7] = species: Mus musculus; assay: Inhibition of TPA-induced skin tumor promotion in ICR mouse assessed as incidence of skin papilloma at 85 nmol after 10 weeks; type: functional; method in brief: as §1
Mus musculus [8] = species: Mus musculus; assay: Inhibition of TPA-induced skin tumor promotion in ICR mouse assessed as reduction in number of skin papillomas at 85 nmol; type: functional, organism-based; method in brief: as §1
Human gammaherpesvirus 4 [9] = assay: Inhibition of TPA-induced Epstein-Barr virus early antigen activation assessed as EBV-EA induction in Raji cells at 32 nM after 48 hrs relative to TPA; values are per cent of control; conditions: human gammaherpesvirus 4, Raji

IC50 (Human gammaherpesvirus 4 [3]) | SMILES | response, % of control (Mus musculus [1]) | Activity (Raji) | level, % of control at 0.0032 µM (Human gammaherpesvirus 4 [2]) | level, % of control at 0.32 µM (Human gammaherpesvirus 4 [4]) | level, % of control at 0.00032 µM (Human gammaherpesvirus 4 [5]) | Activity [6] | Papilloma incidence % (Mus musculus [7]) | Activity (Mus musculus [8]) | level, % of control at 0.032 µM (Human gammaherpesvirus 4 [9])
6.1 nM | CC(C)C(O)(CO)CC[C@@H](C)[C@H]1CC[C@@]2(C)[C@@H]3CC[C@H]4C(C)(C)[C@@H](O)CC[C@@]45C[C@@]35CC[C@]12C (some centres not stated) | 80% | 70% | 63.2% | 0% | 81% | 2.2 | 20% | Active | 13%
6.7 nM | COCC(O)(CC[C@@H](C)[C@H]1CC[C@@]2(C)[C@@H]3CC[C@H]4C(C)(C)[C@@H](O)CC[C@@]45C[C@@]35CC[C@]12C)C(C)C (some centres not stated) | 87% | 70% | 65.4% | 0% | 83.1% | 2.1 | 27% | Active | 15.2%
9 nM | CC(C)=CCC[C@@H](C)C1=CC[C@@]2(C)[C@@H]3CC[C@H]4C(C)(C)[C@@H](O)CC[C@@]45C[C@@]35CC[C@]12C [CIMICIFUGENOL] | – | 70% | 72.6% | 0% | 93.8% | 1.8 | – | – | 26.8%
9 nM | CC(C)C(=O)CC[C@@H](C)[C@H]1CC[C@@]2(C)[C@@H]3CC[C@H]4C(C)(C)C(=O)CC[C@@]45C[C@@]35CC[C@]12C | – | 70% | 72.1% | 0% | 96.3% | 1.9 | – | – | 24%
6.7 nM | C[C@@H]1[C@@H](O)CC[C@]23C[C@]24CC[C@]2(C)[C@@H]([C@H](C)CC[C@H](O)C(C)(C)O)CC[C@@]2(C)[C@@H]4CC[C@@H]13 | – | 70% | 61.3% | 0% | 88.8% | 1.7 | – | – | 17.1%

SMILES | IC50 (Human gammaherpesvirus 4 [3]) | response, % of control (Mus musculus [1]) | Activity (Raji) | level, % of control at 0.0032 µM (Human gammaherpesvirus 4 [2]) | level, % of control at 0.32 µM (Human gammaherpesvirus 4 [4]) | level, % of control at 0.00032 µM (Human gammaherpesvirus 4 [5]) | Activity [6] | Papilloma incidence % (Mus musculus [7]) | Activity (Mus musculus [8]) | level, % of control at 0.032 µM (Human gammaherpesvirus 4 [9])
C=C(CC[C@@H](C)[C@H]1CC[C@@]2(C)[C@@H]3CC[C@H]4C[C@@H](O)CC[C@@]45C[C@@]35CC[C@]12C)C(C)C | 9.5 nM | – | 70% | 72.7% | 0% | 95.8% | 1.5 | – | – | 30.5%
C=C(CC[C@@H](C)[C@H]1CC[C@@]2(C)[C@@H]3CC[C@H]4[C@H](C)[C@H](O)CC[C@@]45C[C@@]35CC[C@]12C)C(C)C | 9.4 nM | – | 70% | 73.1% | 0% | 95.9% | 1.6 | – | – | 30.5%
CC(=O)O[C@@H]1CC[C@]23C[C@]24CC[C@]2(C)[C@@H]([C@H](C)CCC=C(C)C)CC[C@@]2(C)[C@@H]4CC[C@H]3C1(C)C | 10.2 nM | – | 70% | 73.1% | 0% | 96% | 1.6 | – | – | 33.2%
